From PubChem BioAssay
Sampled rows, rich in hits. Any-hit rate of the full collection: about 3.7%.
KCC2 mod: KCC2 (human) Cl- transport modulation; KCC2 cells, thallium flux FluoZin-2 fluorescence; actives 2.2% (n = 190,000); Q9H2X9; AID 1456; B-score of Tl+ flux slope (higher = more flux/activation; lower = inhibition) at 10 µM;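 active = thallium flux slope and its plate-corrected score both differing from the plate sample mean at a set confidence after two filtering rounds, in either direction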;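 note: slope of fluorescence scaled to starting intensity during 10 to 20 s after thallium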
PKD1 kinase inh: PKD1 (human) kinase inhibition; AID 797; inhibition, % (concentration not given with the values); actives 0.056% (n = 200,000); Q15139; PKD1 kinase fluorescence polarization assay; in the data active = inhibition above about 50%
ROMK primary: human ROMK K+ channel modulation, primary screen | B-score at 10 µM | AID 1918 | P48048 | Tet-inducible ROMK, thallium flux fluorescence; actives lie on both sides | actives 2% (n = 130,000);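 active = signal ratio slope over the read window, or its plate-corrected B-score, at least 3 SD from the plate mean, either direction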;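 note: B-score of the F/F0 ratio slope over 7 to 12 s after thallium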
Calpain2 inh: inhibitors of pig calpain II. actives 0.37% (n = 220,000). AID 1236. purified calpain II, fluorogenic peptide substrate, 30 min. inhibition, % at 16 µM;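 active = inhibition above about 50%, limit read from the data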
Arbovirus inh: antivirals against arbovirus infection | arbovirus infection cell-based antiviral screen | inhibition, % at 10 µM | actives 0.37% (n = 200,000) | AID 1251; in the data active = inhibition above about 30%
MDM2 E3 inh: blocks human Mdm2 ubiquitin ligase activity; Q00987; cell-based MDM2 ubiquitination luciferase reporter, 2 h; 0 = plate control, 100 = twice control, blank-subtracted; signal enhancement, % at 5 µM; actives 0.11% (n = 210,000); AID 1230;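 active = signal enhancement of 30% or more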;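 note: luminescence tracks abundance of the self-degrading MDM2-luciferase fusion protein; higher signal means inhibition of MDM2 E3 ligase activity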
Target sequence (Q00987 whole entry, looked up, the tested form may be a part): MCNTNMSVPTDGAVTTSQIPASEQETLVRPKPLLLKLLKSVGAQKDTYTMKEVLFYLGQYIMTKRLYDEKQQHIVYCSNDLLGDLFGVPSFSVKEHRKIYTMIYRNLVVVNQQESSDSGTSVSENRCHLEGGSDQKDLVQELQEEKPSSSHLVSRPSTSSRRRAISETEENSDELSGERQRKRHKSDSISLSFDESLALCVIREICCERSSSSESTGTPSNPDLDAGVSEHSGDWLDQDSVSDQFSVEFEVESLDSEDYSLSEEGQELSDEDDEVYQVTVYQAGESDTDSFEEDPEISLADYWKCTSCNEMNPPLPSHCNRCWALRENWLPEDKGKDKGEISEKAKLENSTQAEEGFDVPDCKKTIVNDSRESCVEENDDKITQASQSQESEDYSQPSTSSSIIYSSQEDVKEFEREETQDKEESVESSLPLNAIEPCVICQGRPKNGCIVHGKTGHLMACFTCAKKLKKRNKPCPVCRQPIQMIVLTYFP
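Material: Stable MDM2–luciferase fusion reporter cells | Amount: 2000 cells seeded into each well | Dosing: One concentration, 5 µM, with 0.2% DMSO | Incubation: 4 h cell settling then 2 h compound exposure, 37 °C | Measured by: Luciferase luminescence | Read-out basis: % enhancement relative to plate controls after blank subtraction | Benchmarks: Control and blank well means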
ROMK hit retest: human ROMK channel modulation, retest confirmation. AID 1917. actives 54% (n = 3,000). ROMK thallium flux, fluorescence ratio; stronger effect = lower value. shares compounds with ROMK primary. normalized thallium flux (F/F0 slope) at 10 µM;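 active = Flux at 10 µM at least 3 SD below or above vehicle control mean in one or both replicates; inconclusive = no clear call, values can overlap the other calls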
An asterisk follows results filed as active; i = inactive; ? = inconclusive; . = no result given.

SMILES | KCC2 mod | PKD1 kinase inh | ROMK primary | Calpain2 inh | Arbovirus inh | MDM2 E3 inh | ROMK hit retest
O=C(O)CC(CNS(=O)(=O)c1ccccc1)c1ccccc1 (stereo unspecified) | 0.76 | 14 | . | 15 | 5 | -1 | ?
COc1ccc(N/C(N)=N/c2nc(CSc3nnc(C)s3)cc(=O)[nH]2)cc1 | -0.27 | 5 | 3.9* | -34 | -9 | . | 0.079
CC(=O)OCC(OC(C)=O)C(OC(C)=O)C(OC(C)=O)C(=O)Nc1ccc(C)cc1 (stereo unspecified) | -0.093 | -2 | . | -32 | -6 | 13 | 0.087
O=C(O)Cc1ccc(N=Cc2c(O)ccc3ccccc23)cc1 | -3.4 | 4 | . | 2 | -5 | -8 | 0.081
Fc1ccc(C2=CC(c3ccco3)n3ncnc3N2)cc1 (stereo unspecified) | 0.033 | -7 | -3.1* | -57 | 17 | -6 | 0.053*
NC(=O)c1ccccc1NC(=O)CCc1ccccc1 | 0.34 | -8 | . | 14 | 5 | -18 | 0.087
C/C(=N\NC(=O)CNc1cccc(Cl)c1C)C1CC1 | . | -4 | -0.8 | -30 | -1 | -7 | .
CC(C)C(C(=O)Nc1ccc(N2CCOCC2)cc1)N1C(=O)c2ccccc2C1=O (stereo unspecified) | 1.9 | -12 | . | -15 | 0 | -5 | .
Cc1nn(C(C)C(=O)N/N=C/c2ccc(N(C)C)cc2)c(C)c1[N+](=O)[O-] (stereo unspecified) | -0.34 | . | . | 12 | . | -68 | .
Cc1nc(C)c2c(=O)cc(-c3ccccc3)[nH]c2n1 | -0.37 | -6 | 1.2* | -57 | -24 | -17 | 0.091
O=C(COc1ccccc1)Nc1nccs1 | . | -8 | 3* | -9 | -2 | -28 | 0.077
Cc1cc2nc(=O)c(/C=C3\C=Nc4ccccc43)c(N)n2o1 | -0.025 | . | -1.7 | -13 | . | -12 | .
Cc1occc1C(=O)NC1CCCCCC1 | 0.45 | -5 | 3.1* | 12 | -1 | -23 | 0.073
CC1=NN(c2nc(-c3ccc(C)cc3)cs2)C(=O)C1N=Nc1ccc(C(N)=O)cc1 (stereo unspecified) | -1.4 | 7 | 0.1 | -176 | -38 | -15 | 0.077
CCOC(=O)c1c(NC(NC(C)=O)C(Cl)(Cl)Cl)sc2c1CCCC2 (stereo unspecified) | -0.1 | 6 | 0.19 | 3 | -17 | -16 | .
CCc1ccc(-n2cc(-c3ccc([N+](=O)[O-])cc3)[nH]c2=S)cc1 | 3.7 | -10 | 0.13 | 11 | -7 | -15 | .
CCc1nnc(NS(=O)(=O)c2ccc(NC(=O)c3cccc4ccccc34)cc2)s1 | 1.7 | 12 | . | -10 | 1 | -90 | .
Cc1cc(C(=O)CN2C(=O)NC3(CCCc4ccccc43)C2=O)c(C)n1Cc1ccccc1 (stereo unspecified) | -0.27 | 0 | 2* | -193 | -4 | . | 0.079
CC1=C(C(=O)OCC2CCCO2)C(c2ccc(C)o2)C2=C(CC(c3ccc(F)cc3)CC2=O)N1 (stereo unspecified) | -0.87 | -8 | . | 14 | -23 | -7 | .
CCOC(=O)c1cc(-c2ccccc2)n(CC(=O)Nc2cccc(OC)c2)c1C | 0.76 | 11 | -4.8* | -3 | -5 | -11 | 0.079
Nc1ccc2nc3c(=O)n(CCc4ccccc4)c(=O)[nH]c3nc2c1 | i | . | . | -7 | . | -7 | .
CC1CCCC(N2CCN(C(=O)c3cccc(F)c3)CC2)C1 (stereo unspecified) | 0.12 | 0 | . | -32 | -2 | -6 | .
O=C1NC(Cc2c[nH]c3ccccc23)C(=O)N1Cc1ccc(CN2C(=O)NC(Cc3c[nH]c4ccccc34)C2=O)cc1 (stereo unspecified) | -0.012 | 6 | -3.9* | -77 | -8 | -20 | 0.065*
CCC(C)Oc1ccccc1C1CC(=O)NC2=C1C(=O)CCC2 (stereo unspecified) | 0.11 | -9 | 2.8* | -9 | -9 | -16 | 0.092
N=c1n(CCN2CCCCC2)c2ccccc2n1CC(O)c1cccc(Br)c1 (stereo unspecified) | 0.22 | 5 | . | -8 | -46 | 3 | .
Cc1[nH]nc2c1C(c1ccoc1)C(C#N)=C(N)O2 (stereo unspecified) | -0.47 | -1 | -3.2 | 26 | -1 | -14 | .
c1ccc(C2(CNc3ccccn3)CCCC2)cc1 | -0.098 | 2 | -1.7 | -6 | -1 | -13 | .
COc1ccccc1/C=C/C1(C(=O)NC2CCCC2)CC(=O)N1c1ccc(C)cc1 (stereo unspecified) | 0.49 | 1 | -5* | 9 | -4 | -9 | 0.062*
Cc1ccc(C(=O)NC(C#N)=C(Cl)Cl)cc1 | 1.4 | -3 | -2 | 17 | -37 | -2 | 0.061*
Cc1c(-c2ccc(/C=N/NC(=O)C(=O)Nc3ccccc3F)o2)cccc1[N+](=O)[O-] | 0.37 | . | -0.91 | -5 | . | -3 | .
